In brackets after ≈: the same amount, converted by molar mass.
Columns and labels:
[1] = system: Bacillus subtilis; assay: Antibacterial activity against Bacillus subtilis ATCC 6633 after 24 hrs by NCCLS method; type: functional; settings: ATCC 6633, 24 h
Outline: (§1)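 Agar dilution on Mueller Hinton agar. Overnight cultures on soybean casein digest agar at 37 °C were adjusted to 0.5 McFarland, then diluted 10-fold to 1.2 × 10^7 CFU/mL. 10 µL of each culture was spotted, incubated at 35 °C for 24 h. MIC taken as the lowest concentration preventing growth. Triplicates.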

[2] = system: Enterococcus faecalis; assay: Antibacterial activity against Enterococcus faecalis ATCC 29212 after 24 hrs by NCCLS method; type: functional; settings: ATCC 29212, 24 h; outline: as §1
[3] = system: Candida tropicalis; assay: Antifungal activity against Candida tropicalis IFO 10241 after 24 to 72 hrs by NCCLS method; type: functional
Outline: (§2)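 Yeasts were grown overnight on Sabouraud dextrose agar at 35 °C and adjusted in saline to 0.5 McFarland (1.0–5.0 × 10^6 cells/mL). This stock was diluted 1:100 then 1:20 to 5.0 × 10^2–2.5 × 10^3 cells/mL. Tubes were incubated at 35 °C for 48 h in ambient air. MIC taken as the lowest concentration preventing growth. Triplicates.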

[4] = system: Clavispora lusitaniae; assay: Antifungal activity against Candida lusitaniae ATCC 42720 after 24 to 72 hrs by NCCLS method; type: functional; outline: as §2
[5] = system: Escherichia coli; assay: Antibacterial activity against Escherichia coli ATCC 10536 after 24 hrs by NCCLS method; type: functional; settings: ATCC 10536, 24 h; outline: as §1
[6] = system: Candida albicans; assay: Antifungal activity against Candida albicans ATCC 10231 after 24 to 72 hrs by NCCLS method; type: functional; outline: as §2
[7] = system: Micrococcus luteus; assay: Antibacterial activity against Micrococcus luteus ATCC 10240 after 24 hrs by NCCLS method; type: functional; settings: ATCC 10240, 24 h; outline: as §1
[8] = system: Escherichia coli; assay: Antibacterial activity against Escherichia coli ATCC 25922 after 24 hrs by NCCLS method; type: functional; settings: ATCC 25922, 24 h; outline: as §1
[9] = system: Klebsiella pneumoniae; assay: Antibacterial activity against Klebsiella pneumoniae ATCC 10031 after 24 hrs by NCCLS method; type: functional; settings: ATCC 10031, 24 h; outline: as §1
[10] = system: Pichia kudriavzevii; assay: Antifungal activity against Candida krusei IFO 1664 after 24 to 72 hrs by NCCLS method; type: functional; outline: as §2
[11] = system: Staphylococcus epidermidis; assay: Antibacterial activity against Staphylococcus epidermidis ATCC 0155 after 24 hrs by NCCLS method; type: functional; settings: ATCC 0155, 24 h; outline: as §1
[12] = system: Staphylococcus aureus; assay: Antibacterial activity against Staphylococcus aureus ATCC 25923 after 24 hrs by NCCLS method; type: functional; settings: ATCC 25923, 24 h; outline: as §1
[13] = system: Proteus mirabilis; assay: Antibacterial activity against Proteus mirabilis ATCC 27853 after 24 hrs by NCCLS method; type: functional; outline: as §1
[14] = Drug uptake assessed as incorporation into egg phosphatidylcholine liposome by HPLC; type: ADME; settings: artificial membrane
Outline: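 Egg PC liposomes were diluted 10-fold in PBS, untrapped glucose was removed by centrifugation, and lipid was adjusted to 1 mg/mL. Compound in ethanol was added to final 50 µM with 10% ethanol. Percent incorporated into bilayers was derived from HPLC peak integration of compound left in solution.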

[15] = Chemical stability in PBS buffer at pH 7.4 assessed as compound remaining after 16 hrs by HPLC; type: physicochemical; settings: read-out: Stability
Outline: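 Compound at 200 µM in 1% DMSO / 50 mM PBS, pH 7.4, incubated at 37 °C without cells; pH was checked before and after. Samples went onto a C-18 HPLC column (35/65 CH3CN/H2O, 1 mL/min, column at 37 °C). Percent remaining was taken from peak integration against an internal standard at 254 nm.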

SMILES	MIC [1]	MIC [2]	MIC [3]	MIC [4]	MIC [5]	MIC [6]	MIC [7]	MIC [8]	MIC [9]	MIC [10]	MIC [11]	MIC [12]	MIC [13]	Drug uptake [14]	remaining at 16 h [15]
COc1cc(CO[C@H]2Cc3c(O)cc(O)cc3O[C@@H]2c2ccc(O)c(O)c2)cc(OC)c1OC	32 µg/mL (≈ 68 µM)	64 µg/mL (≈ 136 µM)	128 µg/mL (≈ 272 µM)	64 µg/mL (≈ 136 µM)	64 µg/mL (≈ 136 µM)	64 µg/mL (≈ 136 µM)	16 µg/mL (≈ 34 µM)	> 128 µg/mL	128 µg/mL (≈ 272 µM)	128 µg/mL (≈ 272 µM)	32 µg/mL (≈ 68 µM)	32 µg/mL (≈ 68 µM)			
Oc1cc(O)c2c(c1)O[C@H](c1cc(O)c(O)c(O)c1)[C@H](O)C2 [EPIGALLOCATECHIN]	> 128 µg/mL	> 128 µg/mL	> 128 µg/mL	> 128 µg/mL	> 128 µg/mL	> 128 µg/mL	> 128 µg/mL	> 128 µg/mL	> 128 µg/mL	> 128 µg/mL	> 128 µg/mL	> 128 µg/mL	> 128 µg/mL		
O=C(O[C@@H]1Cc2c(O)cc(O)cc2O[C@@H]1c1ccc(O)c(O)c1)c1cc(O)c(O)c(O)c1 [EPICATECHIN GALLATE]	> 128 µg/mL	> 128 µg/mL	> 128 µg/mL	> 128 µg/mL	> 128 µg/mL	> 128 µg/mL	> 128 µg/mL	> 128 µg/mL	> 128 µg/mL	> 128 µg/mL	> 128 µg/mL	> 128 µg/mL	> 128 µg/mL		
CCCCCCCCCCCCCCCCO[C@H]1Cc2c(O)cc(O)cc2O[C@@H]1c1ccc(O)c(O)c1														100%	
Oc1cc(O)c2c(c1)O[C@H](c1ccc(O)c(O)c1)[C@@H](OCc1ccccc1)C2	64 µg/mL (≈ 168 µM)	32 µg/mL (≈ 84.1 µM)	> 128 µg/mL	> 128 µg/mL	> 128 µg/mL	> 128 µg/mL	32 µg/mL (≈ 84.1 µM)	> 128 µg/mL	128 µg/mL (≈ 336 µM)	> 128 µg/mL	64 µg/mL (≈ 168 µM)	64 µg/mL (≈ 168 µM)	128 µg/mL (≈ 336 µM)		
Oc1cc(O)c2c(c1)O[C@H](c1ccc(O)c(O)c1)[C@H](O)C2 [(-)-EPICATECHIN]	> 128 µg/mL	> 128 µg/mL	> 128 µg/mL	> 128 µg/mL	> 128 µg/mL	> 128 µg/mL	> 128 µg/mL	> 128 µg/mL	> 128 µg/mL	> 128 µg/mL	> 128 µg/mL	> 128 µg/mL	> 128 µg/mL		
CCCCCCCCCCO[C@H]1Cc2c(O)cc(O)cc2O[C@@H]1c1ccc(O)c(O)c1														100%	> 90%
CCCCCCCCCCCCCCO[C@H]1Cc2c(O)cc(O)cc2O[C@@H]1c1ccc(O)c(O)c1														100%	
CCCCCCO[C@H]1Cc2c(O)cc(O)cc2O[C@@H]1c1ccc(O)c(O)c1														100%	
CCCCCCCCCC(=O)O[C@H]1Cc2c(O)cc(O)cc2O[C@@H]1c1ccc(O)c(O)c1															75%
NC[C@H]1O[C@H](O[C@H]2[C@H](O)[C@@H](O[C@H]3O[C@H](CO)[C@@H](O)[C@H](N)[C@H]3O)[C@H](N)C[C@@H]2N)[C@H](O)[C@@H](O)[C@@H]1O.O=S(=O)(O)O [KANAMYCIN SULFATE]	2 µg/mL	32 µg/mL			8 µg/mL		8 µg/mL	8 µg/mL	64 µg/mL		4 µg/mL	16 µg/mL	32 µg/mL		
CCC(C)n1ncn(-c2ccc(N3CCN(c4ccc(OCC5COC(Cn6cncn6)(c6ccc(Cl)cc6Cl)O5)cc4)CC3)cc2)c1=O (configuration not stated) [ITRACONAZOLE]			0.06 µg/mL (≈ 0.085 µM)	0.125 µg/mL (≈ 0.177 µM)		0.06 µg/mL (≈ 0.085 µM)				0.25 µg/mL (≈ 0.354 µM)					
CCCO[C@H]1Cc2c(O)cc(O)cc2O[C@@H]1c1ccc(O)c(O)c1	128 µg/mL (≈ 385 µM)	64 µg/mL (≈ 193 µM)	> 128 µg/mL	> 128 µg/mL	> 128 µg/mL	> 128 µg/mL	32 µg/mL (≈ 96.3 µM)	> 128 µg/mL	> 128 µg/mL	> 128 µg/mL	64 µg/mL (≈ 193 µM)	64 µg/mL (≈ 193 µM)	> 128 µg/mL		
O=C(O[C@@H]1Cc2c(O)cc(O)cc2O[C@@H]1c1cc(O)c(O)c(O)c1)c1cc(O)c(O)c(O)c1 [EPIGALOCATECHIN GALLATE]	> 128 µg/mL	> 128 µg/mL	> 128 µg/mL	> 128 µg/mL	> 128 µg/mL	> 128 µg/mL	32 µg/mL (≈ 69.8 µM)	> 128 µg/mL	> 128 µg/mL	> 128 µg/mL	128 µg/mL (≈ 279 µM)	> 128 µg/mL	> 128 µg/mL	Not Active	15%
Oc1cc(O)c2c(c1)O[C@H](c1ccc(O)c(O)c1)[C@@H](O)C2 [CIANIDANOL]	> 128 µg/mL	> 128 µg/mL	> 128 µg/mL	> 128 µg/mL	> 128 µg/mL	> 128 µg/mL	> 128 µg/mL	> 128 µg/mL	> 128 µg/mL	> 128 µg/mL	> 128 µg/mL	> 128 µg/mL	> 128 µg/mL		
O=C(O)c1cn(C2CC2)c2cc(N3CCNCC3)c(F)cc2c1=O [CIPROFLOXACIN]	< 0.06 µg/mL	0.5 µg/mL (≈ 1.51 µM)					< 0.06 µg/mL		< 0.06 µg/mL		0.25 µg/mL (≈ 0.754 µM)	0.25 µg/mL (≈ 0.754 µM)	0.125 µg/mL (≈ 0.377 µM)		
CCCCCCCCCCCCO[C@H]1Cc2c(O)cc(O)cc2O[C@@H]1c1ccc(O)c(O)c1														100%	
C[C@@H]1[C@H](O)[C@@H](C)/C=C/C=C/C=C/C=C/C=C/C=C/C=C/[C@H](O[C@@H]2O[C@H](C)[C@@H](O)[C@H](N)[C@@H]2O)C[C@@H]2O[C@](O)(C[C@@H](O)C[C@@H](O)[C@H](O)CC[C@@H](O)C[C@@H](O)CC(=O)O[C@H]1C)C[C@H](O)[C@H]2C(=O)O [AMPHOTERICIN B]			0.5 µg/mL (≈ 0.541 µM)	0.5 µg/mL (≈ 0.541 µM)		0.25 µg/mL (≈ 0.271 µM)				0.5 µg/mL (≈ 0.541 µM)					
CCCCCCCCO[C@H]1Cc2c(O)cc(O)cc2O[C@@H]1c1ccc(O)c(O)c1														100%	

— ChEMBL document CHEMBL1154814, “Synthesis and antimicrobial activities of 3-O-alkyl analogues of (+)-catechin: improvement of stability and proposed action mechanism” (Eur J Med Chem, 2010)
